# Measured values from ChEMBL document CHEMBL4118033, “Total Synthesis, Configuration Assignment, and Cytotoxic Activity Evaluation of Protulactone A” (J Nat Prod, 2017).
# Calls of active or inactive are those of the source. The rule behind the calls is not given here.
# Key:
# Type in all cases: functional, cell-based
# SN12C = assay: Antiproliferative activity against human SN12C cells at 10 uM incubated for 48 hrs by sulforhodamine B assay
# How it was run: (§1)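 Run by the NCI Developmental Therapeutics Program (Division of Cancer Treatment and Diagnosis) as part of the NCI60 human tumour cell line panel screen. Each compound was tested at a single dose of 10 μM. Results are reported as one-dose mean graphs.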
# SF-295 = assay: Antiproliferative activity against human SF295 cells at 10 uM incubated for 48 hrs by sulforhodamine B assay; how it was run: as §1
# SNB-19 = assay: Antiproliferative activity against human SNB19 cells at 10 uM incubated for 48 hrs by sulforhodamine B assay; how it was run: as §1
# HL-60(TB) = assay: Antiproliferative activity against human HL-60(TB) cells at 10 uM incubated for 48 hrs by sulforhodamine B assay
# How it was run: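 Tested within the NCI60 cancer cell line panel screen run by the Developmental Therapeutics Program (Division of Cancer Treatment and Diagnosis, National Cancer Institute). Each stereoisomer was given at a single dose of 10 μM. Results are reported as one-dose mean graphs.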
# COLO 205 = assay: Antiproliferative activity against human COLO205 cells at 10 uM incubated for 48 hrs by sulforhodamine B assay; how it was run: as §1
# OVCAR-8 = assay: Antiproliferative activity against human OVCAR8 cells at 10 uM incubated for 48 hrs by sulforhodamine B assay; how it was run: as §1
# NCI/ADR-RES = assay: Antiproliferative activity against human NCI/ADR-RES cells at 10 uM incubated for 48 hrs by sulforhodamine B assay; how it was run: as §1
# SK-OV-3 = assay: Antiproliferative activity against human SKOV3 cells at 10 uM incubated for 48 hrs by sulforhodamine B assay; how it was run: as §1
# RXF 393 = assay: Antiproliferative activity against human RXF393 cells at 10 uM incubated for 48 hrs by sulforhodamine B assay; how it was run: as §1
# KM12 = assay: Antiproliferative activity against human KM12 cells at 10 uM incubated for 48 hrs by sulforhodamine B assay; how it was run: as §1
# HCC 2998 = assay: Antiproliferative activity against human HCC2998 cells at 10 uM incubated for 48 hrs by sulforhodamine B assay; how it was run: as §1
# A498 = assay: Antiproliferative activity against human A498 cells at 10 uM incubated for 48 hrs by sulforhodamine B assay; how it was run: as §1
# MDA-MB-468 = assay: Antiproliferative activity against human MDA-MB-468 cells at 10 uM incubated for 48 hrs by sulforhodamine B assay; how it was run: as §1
# UO-31 = assay: Antiproliferative activity against human UO31 cells at 10 uM incubated for 48 hrs by sulforhodamine B assay
# How it was run: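 Run by the NCI Developmental Therapeutics Program (Division of Cancer Treatment and Diagnosis) as part of the NCI60 human tumour cell line panel. Each compound was tested in vitro at a single dose of 10 μM, and the data are reported as one-dose mean graphs across the panel.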
# DU-145 = assay: Antiproliferative activity against human DU145 cells at 10 uM incubated for 48 hrs by sulforhodamine B assay; how it was run: as §1
SMILES,Activity (SN12C),Activity (SF-295),Activity (SNB-19),Activity (HL-60(TB)),Activity (COLO 205),Activity (OVCAR-8),Activity (NCI/ADR-RES),Activity (SK-OV-3),Activity (RXF 393),Activity (KM12),Activity (HCC 2998),Activity (A498),Activity (MDA-MB-468),Activity (UO-31),Activity (DU-145)
O=C1C[C@H]2O[C@H]([C@@H](O)c3ccccc3)[C@H](O)[C@H]2O1,Active,Active,Active,Active,Active,Active,Active,Active,Active,Active,Active,Active,Active,Active,Active
O=C(/C=C/c1ccccc1)O[C@H](c1ccccc1)[C@@H]1O[C@@H]2CC(=O)O[C@@H]2[C@H]1O,Active,Active,Active,Active,Active,Active,Active,Active,Active,Active,Active,Active,Active,Active,Active
CC(=O)O[C@H](C)[C@H]1O[C@H]2CC(=O)O[C@H]2[C@@H]1O,inactive,inactive,inactive,inactive,inactive,inactive,inactive,inactive,inactive,inactive,inactive,inactive,inactive,inactive,inactive
CC(=O)O[C@@H](C)[C@@H]1O[C@@H]2CC(=O)O[C@@H]2[C@H]1O,inactive,inactive,inactive,inactive,inactive,inactive,inactive,inactive,inactive,inactive,inactive,inactive,inactive,inactive,inactive
CC(=O)O[C@H](C)[C@@H]1O[C@@H]2CC(=O)O[C@@H]2[C@H]1O,inactive,inactive,inactive,inactive,inactive,inactive,inactive,inactive,inactive,inactive,inactive,inactive,inactive,inactive,inactive
CC(=O)O[C@@H](C)[C@H]1O[C@H]2CC(=O)O[C@H]2[C@@H]1O,inactive,inactive,inactive,inactive,inactive,inactive,inactive,inactive,inactive,inactive,inactive,inactive,inactive,inactive,inactive
O=C1C[C@H]2O[C@H]([C@H](O)c3ccccc3)[C@H](O)[C@H]2O1,Active,Active,Active,Active,Active,Active,Active,Active,Active,Active,Active,Active,Active,Active,Active
